Read-outs that look alike come from different tables or passages of the source.
Key:
[1] = system: HIV-1 FSS RNA upper stem-loop; assay: SPR binding to immobilized HIV-1 FSS RNA upper stem-loop; conditions: for increased affinity over 2 and 3 / weaker binding / decrease in affinity relative to dimers 4 and 5: SPR KD ratio
Method in brief: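 Streptavidin (about 2000 RU) on a CM5 chip; 5′-biotin HIV-1 FSS RNA (500 nM) captured once at about 300 RU and once at about 1200 RU, against a biotin-blocked reference cell. Compound series run in (a) HBS pH 7.4 at 60 μL/min or (b) HEPES/NaCl/MgCl2/Tween-20 at 50 μL/min, each injection at least twice. For (a), ≥5 sensorgrams globally fit to a 1:1 Langmuir model; for (b), individual fits; ka, kd, KD derived.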

tRNA = conditions: previously found; cited from earlier work
[2] = system: pseudotyped HIV-1 virions; assay: Single-round infectivity assay with pseudotyped HIV-1; type: cell-based
[3] = system: HIV-1 FSS RNA upper stem-loop; conditions: conditions (a) HBS buffer; ref [35]; cited from earlier work
[4] = system: Gag:Gag-Pol ratio in pseudotyped virions; assay: Western blot of isolated viral particles for RT and p24; type: cell-based, HIV-1; conditions: for RT in unprocessed Gag-Pol (p160) relative to mature RT (p66 + p51) / amount of RT relative to capsid protein p24: Western blot of viral particles; for amount of RT relative to capsid protein p24: as a function of added compound
Method in brief: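 HEK293T producer cells co-transfected with env-deleted, GFP-carrying HIV-1NL4–3 proviral vector and VSV-G vector (1:0.5, Fugene HD). Test compound added 4 h post-transfection; virions collected from media at 24 h through a 0.45-μm filter. Equal p24-ELISA loads were pelleted through a 20% sucrose cushion at 100,000g, then Western blotted for RT and p24.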

HTLV-2 FSS RNA = assay: SPR binding to HTLV-2 FSS RNA; conditions: concentrations up to 3 μM; HBS buffer
Method in brief: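 SPR on a CM5 chip with about 2000 RU streptavidin, immobilized by EDC/NHS. 5′-Biotin HTLV-2 FSS RNA (500 nM) captured to about 300–1200 RU; the biotin-blocked flow cell served as reference. Test compound flowed at varying concentrations in HBS (0.01 M HEPES, 0.150 M NaCl, pH 7.4) at 60 μL/min. Each concentration injected at least twice; sensorgrams reference-subtracted and blank-corrected.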

[5] = system: pDualHIV(0) transfected HEK 293FT cells; assay: Dual-luciferase control assay, pDualHIV; type: cell-based, human
Method in brief: (§1)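 HEK 293FT cells plated at 1.5 × 10^4 cells/well 6 h before transfection, in DMEM with 10% FBS. Transfected with 0.2 μg reporter plasmid (lipofectamine 2000). At 5 h, test compound (0–50 μM) added in triplicate for 36 h at 37 °C. Cells PBS-washed and lysed; Rluc and Fluc read by dual-luciferase assay. Fluc/Rluc ratio expressed relative to untreated cells, set to 100%.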

HEK 293FT cells [6] = assay: WST-1 cell viability assay; type: cell-based, human; conditions: 24 h
Method in brief: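 HEK 293FT cells grown to 80% confluence in 96-well plates (DMEM, 10% FBS, 37 °C). Test compound (up to 0.5 mM) or sterile water control added in triplicate for 24 h at 37 °C. Premix WST-1 reagent then added for 2 h at 37 °C. Absorbance at 450 minus 690 nm, blank-corrected, plotted against concentration; mean of three with SD.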

HEK 293FT cells [7] = assay: Cell permeation by fluorescence microscopy; type: cell-based, human; conditions: HEK 293FT, 50, 100, 200, and 500 μM for 12 h
Method in brief: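 HEK 293FT cells grown to 80% confluence at 37 °C, 5% CO2, in DMEM with 10% FBS and 1% penicillin-streptomycin. Cells exposed to test compound for 12 h (methods give 50 μM; the text lists 50–500 μM). Washed twice with PBS to remove surface-bound compound, then imaged in buffer by fluorescence microscopy with 358-nm excitation and 460-nm emission filters.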

HIV-1 FSS DNA = assay: Fluorescence titration with HIV-1 FSS DNA; type: binding; conditions: by fluorescence
Method in brief: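 Fluorescence titration in 20 mM HEPES, 150 mM NaCl, with test compound at 1 μM. HIV-1 FSS RNA (10 μM stock) or FSS DNA (40 μM stock) titrated in. Each addition mixed, then 10 min to equilibrate. Benzo[g]quinoline fluorescence quenching read three times, 1 min apart, and corrected for dilution to give KD. Selectivity compares the FSS RNA and FSS DNA KDs.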

[8] = system: HIV-1 FSS-dependent −1 frameshifting in HEK 293FT cells; assay: Dual-luciferase frameshift assay, pDualHIV; type: cell-based, human; conditions: pDualHIV(−1)
Method in brief: as §1

HIV-1 FSS RNA = conditions: read-out: KD for HIV-1 FSS; ref [31]; cited from earlier work
[9] = conditions (a) HBS buffer (0.01 M HEPES, 0.150 M NaCl, pH = 7.4), global fit
[10] = conditions (b) 20 mM HEPES, 150 mM NaCl, 5 mM MgCl2, 0.005% Tween-20

For “2-ethyl benzo[g]quinoline carboxylic acid”, the “binding to HIV-1 FSS RNA by SPR (qualitative)” value [1] was “No binding was observed”.

In the case of CCc1nc2ccccc2cc1C(=O)N[C@@H](C/C=C/C[C@H](NC(=O)c1cc2ccccc2nc1CC)C(=O)N1CCC[C@H]1C(=O)N[C@@H](Cc1ccccc1)C(=O)NCCCN)C(=O)N1CCC[C@H]1C(=O)N[C@@H](Cc1ccccc1)C(=O)NCCCN [Compound 3], the “affinity for tRNA” value (tRNA) is listed as “no measurable affinity”, the “activity in pseudotyped HIV-1 assay” value ([2]; preliminary experiments (data not shown)) is listed as “no activity” and the “association rate, ka” value [3] is listed as 1.62 × 10^3 M^–1s^-1. For the same molecule, the dissociation rate kd [3] was 7.5 × 10^–3 s^–1.

For CCc1nc2cc3ccccc3cc2cc1C(=O)N[C@@H](C/C=C\C[C@H](NC(=O)c1cc2cc3ccccc3cc2nc1CC)C(=O)N1CCC[C@H]1C(=O)N[C@@H](Cc1ccccc1)C(=O)NCCCN)C(=O)N1CCC[C@H]1C(=O)N[C@@H](Cc1ccccc1)C(=O)NCCCN [Compound 4], the “lower concentration than RG501 for roughly equivalent increase in RT” value [4] was 37.5 fold, the “RT in unprocessed Gag-Pol (p160) relative to mature RT (p66 + p51)” value [4] was “increased significantly” and the “amount of RT relative to capsid protein p24” value [4] was “increasing amounts of RT”. The “binding to HTLV-2 FSS by SPR” value (HTLV-2 FSS RNA) was “no binding was observed”, the “increased affinity over 2 and 3” value [1] was “approximately 50 fold” and the “association rate, ka” value [1, 9] was “(4.25 ± 0.22) × 10^4 M^–1s^-1”. The dissociation rate kd [1, 9] was “(4.11 ± 0.02) × 10^–3 s^–1”, the “association rate, ka” value [1, 10] was “(2.17 ± 0.77) × 10^4 M^–1s^-1” and the dissociation rate kd [1, 10] was “(1.35 ± 0.03) × 10^–3 s^–1”. For the same molecule, the Kd ([1]; read-out: affinity (KD) for HIV-1 FSS by SPR, HBS buffer) was 89 nM, the “change in Fluc to Rluc ratio relative to untreated cells” value [5] was “No change” and the “concentrations at which no significant toxicity occurred” value (HEK 293FT cells [6]) was “below 60 μM”. For the same molecule, the “cell penetration (internalization)” value (HEK 293FT cells [7]) was “internalized”.

For CCc1nc2cc3ccccc3cc2cc1C(=O)N[C@@H](C/C=C/C[C@H](NC(=O)c1cc2cc3ccccc3cc2nc1CC)C(=O)N1CCC[C@H]1C(=O)N[C@@H](Cc1ccccc1)C(=O)NCCCN)C(=O)N1CCC[C@H]1C(=O)N[C@@H](Cc1ccccc1)C(=O)NCCCN [Compound 5], the “selectivity for FSS RNA vs FSS DNA” value (HIV-1 FSS DNA) was “no selectivity”, the “lower concentration than RG501 for roughly equivalent increase in RT” value [4] was 37.5 fold and the “RT in unprocessed Gag-Pol (p160) relative to mature RT (p66 + p51)” value [4] was “increased significantly”. For the same molecule, the “amount of RT relative to capsid protein p24” value [4] was “increasing amounts of RT”, the “binding to HTLV-2 FSS by SPR” value (HTLV-2 FSS RNA) was “no binding was observed” and the “increased affinity over 2 and 3” value [1] was “approximately 50 fold”. For the same molecule, the “association rate, ka” value [1, 9] was “(3.99 ± 0.37) × 10^4 M^–1s^-1”, the dissociation rate kd [1, 9] was “(3.75 ± 0.12) × 10^–3 s^–1” and the “association rate, ka” value [1, 10] was “(3.68 ± 1.45) × 10^4 M^–1s^-1”. The dissociation rate kd [1, 10] was “(3.46 ± 2.05) × 10^–3 s^–1”, the “change in Fluc to Rluc ratio relative to untreated cells” value [5] was “No change” and the “concentrations at which no significant toxicity occurred” value (HEK 293FT cells [6]) was “below 60 μM”. The “cell penetration (internalization)” value (HEK 293FT cells [7]) was “internalized”.

With C=CC[C@H](NC(=O)c1cc2cc3ccccc3cc2nc1CC)C(=O)N1CCC[C@H]1C(=O)N[C@@H](Cc1ccccc1)C(=O)NCCCN [Compound 6] the “weaker binding / decrease in affinity relative to dimers 4 and 5” value [1] was 200 fold, the “association rate, ka” value [1, 9] was “(1.16 ± 0.06) × 10^3 M^–1s^-1” and the dissociation rate kd [1, 9] was “(2.25 ± 0.01) × 10^–2 s^–1”.

With CCc1nc2cc3ccccc3cc2cc1C(=O)N[C@@H](C/C=C\C[C@H](N)C(=O)N1CCC[C@H]1C(=O)N[C@@H](Cc1ccccc1)C(=O)NCCCN)C(=O)N1CCC[C@H]1C(=O)N[C@@H](Cc1ccccc1)C(=O)NCCCN [Compound 7] the “weaker binding / decrease in affinity relative to dimers 4 and 5” value [1] was “approximately 200 fold”, the “association rate, ka” value [1, 9] was “(4.58 ± 1.27) × 10^3 M^–1s^-1” and the dissociation rate kd [1, 9] was “(1.21 ± 0.00) × 10^–2 s^–1”.

With CCc1nc2cc3ccccc3cc2cc1C(=O)N[C@@H](C/C=C/C[C@H](N)C(=O)N1CCC[C@H]1C(=O)N[C@@H](Cc1ccccc1)C(=O)NCCCN)C(=O)N1CCC[C@H]1C(=O)N[C@@H](Cc1ccccc1)C(=O)NCCCN [Compound 8] the “weaker binding / decrease in affinity relative to dimers 4 and 5” value [1] was 30 fold, the “association rate, ka” value [1, 9] was “(7.71 ± 4.9) × 10^3 M^–1s^-1” and the dissociation rate kd [1, 9] was “(1.63 ± 1.12) × 10^–1 s^–1”.

With NCCCNC(=O)[C@H](Cc1ccccc1)NC(=O)[C@@H]1CCCN1C(=O)[C@@H](N)C/C=C/C[C@H](N)C(=O)N1CCC[C@H]1C(=O)N[C@@H](Cc1ccccc1)C(=O)NCCCN [Compound 10] the “increase in Fluc to Rluc ratio (−1 PRF)” value ([8]; at 50 μM, 36 h) was “no significant effect”, the “binding to HIV-1 FSS RNA by SPR (qualitative)” value [1] was “completely abrogated binding” and the “association rate, ka” value ([1]; conditions a, b (both buffers)) was “none obsd”. For the same molecule, the “dissociation constant, KD” value ([1]; conditions a, b (both buffers)) was “none obsd”, the dissociation rate kd ([1]; conditions a, b (both buffers)) was “none obsd” and the decrease in infectivity ([2]; 40 μM, producer cells treated) was “modest decrease”.

For CCc1nc2cc3ccccc3cc2cc1C(=O)N[C@@H](CSSC[C@H](NC(=O)c1cc2cc3ccccc3cc2nc1CC)C(=O)N1CCC[C@H]1C(=O)N[C@@H](Cc1ccccc1)C(=O)NCCCN)C(=O)N1CCC[C@H]1C(=O)N[C@@H](Cc1ccccc1)C(=O)NCCCN [Compound 11], the “stimulation of HIV-1 frameshifting” value ([8]; concentrations above 10 µM not examined) was “approximately 25%”, the “binding to HTLV-2 FSS by SPR” value (HTLV-2 FSS RNA) was “no binding was observed” and the “weaker binding / decrease in affinity relative to dimers 4 and 5” value [1] was roughly 7 fold. For the same molecule, the “association rate, ka” value [1, 9] was “(1.07 ± 0.07) × 10^4 M^–1s^-1”, the dissociation rate kd [1, 9] was “(7.92 ± 0.53) × 10^–3 s^–1” and the “concentrations at which compound proved toxic” value (HEK 293FT cells [6]) was “above 10 μM”. For the same molecule, the “cell penetration (internalization)” value (HEK 293FT cells [7]) was “internalized”.

In the case of COc1cccc2c1C(=O)c1c(O)c3c(c(O)c1C2=O)C[C@@](O)(C(=O)CO)C[C@@H]3O[C@H]1C[C@H](N)[C@H](O)[C@H](C)O1 [Doxorubicin], the Kd (HIV-1 FSS RNA) is given as 2800 nM.
